Results published in ChEMBL document CHEMBL2407057, “Structural variations on antitumour agents derived from bisacylimidoselenocarbamate. A proposal for structure-activity relationships based on the analysis of conformational behaviour” (Eur J Med Chem, 2013).

Tests used:
[1] = Prodrug activation assessed as induction of NaBH4-induced […] release at 60 mM after 16 hrs by head space gas chromatography mass spectrometry analysis; conditions: 60000 µM
Procedure, shortened: (§1)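 Compounds dissolved at 60 mM in 5% DMSO/H2O and held at room temperature in sealed vials. Headspace sampled at 8, 16 and 24 h for HS-GC–MS on an HP-5MS column with helium carrier at 1 mL/min, 50:1 split, and EI at 70 eV. SCAN mode was used to set SIM for MeSeH (tR 1.5 min) and DiMeDiSe (tR 2.9 min). Read-out was peak area.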

[2] = Prodrug activation assessed as induction of NaBH4-induced […] release at 60 mM after 24 hrs by head space gas chromatography mass spectrometry analysis; conditions: 60000 µM; procedure, shortened: as §1
[3] = Prodrug activation assessed as induction of NaBH4-induced MeSeH release at 60 mM after 8 hrs by head space gas chromatography mass spectrometry analysis; conditions: 60000 µM; procedure, shortened: as §1
[4] = Prodrug activation assessed as induction of NaBH4-induced DiMeDiSe release at 60 mM after 8 hrs by head space gas chromatography mass spectrometry analysis; conditions: 60000 µM; procedure, shortened: as §1
[5] = test system: HT-29; experiment: Cytotoxicity against human HT-29 cells after 72 hrs by MTT assay; assay type: functional; conditions: HT-29, 72 h; for GI50: read-out: pGI50 (converted)
[6] = test system: MCF7; experiment: Cytotoxicity against human MCF7 cells after 72 hrs by MTT assay; assay type: functional; conditions: MCF7, 72 h; for GI50: read-out: pGI50 (converted)

| Compound | Drug metabolism [1] | Drug metabolism [2] | Drug metabolism [3] | Drug metabolism [4] | TGI [5] | GI50 [6] | GI50 [5] | CC50 ([6]; read-out: LC50 (the source's name)) |
| --- | --- | --- | --- | --- | --- | --- | --- | --- |
| C[Se]/C(=N\C(=O)c1ccco1)NC(=O)c1ccco1 | Active | Active | Active | Active | – | – | – | – |
| C[Se]/C(=N\C(=O)c1cccs1)NC(=O)c1cccs1 | Active | Active | Not Active | Active | – | – | – | – |
| C[Se]/C(=N\C(=O)c1sccc1Cl)NC(=O)c1sccc1Cl | – | – | Active | Active | 38.8 µM | – | – | – |
| C[Se]/C(=N\C(=O)c1csc([N+](=O)[O-])c1)NC(=O)c1csc([N+](=O)[O-])c1 | – | – | Active | Not Active | – | – | – | – |
| C[Se]/C(=N\C(=O)c1ccno1)NC(=O)c1ccno1 | – | – | Not Active | Active | – | – | – | – |
| C[Se]/C(=N\C(=O)c1cc2ccccc2s1)NC(=O)c1cc2ccccc2s1 | – | – | Not Active | Not Active | 40.1 µM | 5.07 µM | 5.62 µM | – |
| C[Se]/C(=N\C(=O)c1ccc2c(c1)OCO2)NC(=O)c1ccc2c(c1)OCO2 | – | – | Not Active | Not Active | – | 0.99 µM | 0.53 µM | – |
| C[Se]/C(=N\C(=O)c1cnc2ccccc2c1)NC(=O)c1cnc2ccccc2c1 | Active | Active | Not Active | Not Active | – | 0.66 µM | 0.2 µM | – |
| C[Se]/C(=N\C(=O)c1cc(-c2ccccc2)nc2ccccc12)NC(=O)c1cc(-c2ccccc2)nc2ccccc12 | – | – | Not Active | Not Active | 32.6 µM | 0.49 µM | 0.46 µM | – |
| C[Se]/C(=N\C(=O)c1c2ccccc2nc2ccccc12)NC(=O)c1c2ccccc2nc2ccccc12 | Active | Active | Not Active | Not Active | 64 µM | 73.9 µM | 7.63 µM | – |
| CC[C@@]1(O)C(=O)OCc2c1cc1n(c2=O)Cc2cc3ccccc3nc2-1 [CAMPTOTHECIN] | – | – | – | – | 0.79 µM | – | – | – |
| COc1cccc2c1C(=O)c1c(O)c3c(c(O)c1C2=O)C[C@@](O)(C(=O)CO)C[C@@H]3O[C@H]1C[C@H](N)[C@H](O)[C@H](C)O1 [DOXORUBICIN] | – | – | – | – | 6.31 µM | – | – | – |
| CN(Cc1cnc2nc(N)nc(N)c2n1)c1ccc(C(=O)N[C@@H](CCC(=O)O)C(=O)O)cc1 [METHOTREXATE] | – | – | – | – | – | – | – | > 100 µM |
| CC(=O)O[C@H]1C(=O)[C@@]2(C)[C@H]([C@H](OC(=O)c3ccccc3)[C@]3(O)C[C@H](OC(=O)[C@H](O)[C@@H](NC(=O)c4ccccc4)c4ccccc4)C(C)=C1C3(C)C)[C@]1(OC(C)=O)CO[C@@H]1C[C@@H]2O [PACLITAXEL] | – | – | – | – | 0.2 µM | – | – | – |
